Assay results from PubChem BioAssay.
Inconclusive results are not listed.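 How the source made its calls, unless noted: active means viability increase at or above a cutoff of the median across tested compounds plus 3 SD (cut at about 8.5% in these data, passing the limit was not always enough); inconclusive means some gains above the cutoff, reason not given; inactive means the rest.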

Tests used:
[1] = OD615 S. cerevisiae growth inhibition, permissive medium, pilot counter-assay, permissive growth control for S. cerevisiae lifespan shortening project (AID 705;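 active means growth inhibition above 25% in both replicates, a cutoff set 3 SD above the mean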); conditions: OD615, 24 h, at 10 µM, hits give high values
Method in brief: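 System: Engineered DeaD yeast | Buffer or medium: SC raffinose/galactose permissive medium | Doses: 10 µM single dose, 0.25% DMSO | Times: 24 h exposure, 30 °C | Measured by: OD615 turbidity read | Read-out: Yeast growth inhibition indicated by reduced 24 h OD615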

[2] = Restrictive medium S. cerevisiae growth inhibition, OD615, pilot screen of yeast lifespan reduction project, restrictive growth control (AID 706;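 active means growth inhibition above a set limit, 3 SD over mean compound inhibition, in both replicates, cut at about 43% in these data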;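 further: modified DeaD lifespan yeast strain shifted to restrictive glucose medium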); conditions: OD615, 48 h, at 10 µM, hits give high values
Method in brief: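 Assay system: engineered S. cerevisiae DeaD strain; Buffer or medium: CSMM-D glucose medium; Dosing: 10 µM compound, 0.25% DMSO; Times: cell pre-growth 4 h, compound exposure 48 h, 30 °C; Detection: absorbance (optical density) measured at 615 nm.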

[3] = viability gain of MRP-1-high H69AR cells under doxorubicin, pilot screen, MRP-1 activator project, CellTiter-Glo, duplicate (AID 807); conditions: H69AR viability with doxorubicin, CellTiter-Glo luminescence; at 10 µM; hits give high values;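 further: compound pretreatment 18-22 h then 72 h combined with doxorubicin; 0% = doxorubicin alone and 100% = vehicle without doxorubicin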
[4] = growth suppression of beta-catenin knockout HCT116, pilot screen, human colon tumor cells (AID 823;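 active means cell viability at or below a set limit in both duplicate runs, the limit being the all-compound median minus 4 SD, cut at about 23% in these data, passing the limit was not always enough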;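 further: 0% = wells killed by 20 µM Hyamine and 100% = untreated DMSO cell wells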); conditions: CellTiter-Glo, 60 h, at 10 µM, hits give low values
[5] = growth suppression of PTEN-deleted HCT116, pilot screen, cell-based, HCT116 clonal line, CellTiter-Glo (AID 824;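 active means viability at or below 27.92% in each of two runs, the all-compound median minus 4 SD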;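 further: 0% = 20 µM Hyamine control and 100% = vehicle cell control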); conditions: 60 h, at 10 µM, hits give low values
[6] = inhibitors of the yeast RAM network, pilot screen, dse1pr::URA3 reporter, 5-FOA selection (AID 869;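 active means inhibition over a set limit, the all-compound mean plus 3 SD, in both replicate runs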;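 further: 0% = DMSO wells with no growth and 100% = 10 µM 1-NA-PP1 with full growth; RAM network block rescues cells from 5-FOA so hits raise OD615 growth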); conditions: S. cerevisiae dse1pr::URA3 5-FOA growth, OD615, 2 d; at 10 µM; hits give high values; strain carries analog-sensitive mutant Cbk1 kinase
[7] = RAM signaling pathway blockade in yeast – S. cerevisiae, Pdr1DBD-CYC8 efflux-inhibited sensitized strain, primary screen (AID 1298;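 active means RAM network inhibition above 8.4% in each of two replicates, 3 SD over the compound average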;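 further: 0% = DMSO untreated cells without growth and 100% = 10 µM 1-NA-PP1 full growth; higher means more yeast growth rescued from 5-FOA killing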); conditions: S. cerevisiae cbk1-as DSE1-URA3 strain, 5-FOA growth OD615, 2 d; at 50 µM; hits give high values

Cc1c(C(=O)NCc2cccnc2)sc2nc(-c3ccccc3)cn12
inactive: growth inhibition [1] -4.69% | growth inhibition [2] 8.62% | viability increase [3] 0.16% | viability [4] 101% | viability [5] 89.5% | inhibition [6] 2.61% | RAM network inhibition [7] 7.67%

Cc1c(C#N)c2ncn(Cc3ccccc3)c(=O)c2n1-c1ccccc1
inactive: growth inhibition [1] -19.7% | growth inhibition [2] -0.37% | viability increase [3] -3.74% | viability [4] 81.1% | viability [5] 83.8% | inhibition [6] 0.47% | RAM network inhibition [7] 4.19%

Cc1cccc(-c2nc(CS(=O)CC(=O)NCC3CCCO3)c(C)o2)c1 (configuration not stated)
inactive: growth inhibition [1] 4.35% | growth inhibition [2] 17.3% | viability increase [3] -2.27% | viability [4] 105% | viability [5] 96.3% | inhibition [6] 0.725% | RAM network inhibition [7] 2.14%

NC(=O)c1sc(=S)n(-c2ccc(Br)cc2)c1N
inactive: growth inhibition [1] -6.66% | growth inhibition [2] 0.735% | viability increase [3] -4.05% | viability [4] 97.7% | viability [5] 83.7% | inhibition [6] 1.51% | RAM network inhibition [7] 2.48%

COc1ccc(-n2c(Cc3cc(=O)[nH]c(=O)[nH]3)nnc2SCC(=O)N2CCCC2)cc1
inactive: growth inhibition [1] -4.92% | growth inhibition [2] -0.375% | viability increase [3] 0.36% | viability [4] 101% | viability [5] 97.9% | inhibition [6] 0.805% | RAM network inhibition [7] 0.42%

CN(C(=O)CSc1nc(N)nn1-c1ccccc1)c1ccccc1
inactive: growth inhibition [1] -7.03% | growth inhibition [2] 4.13% | viability increase [3] -0.53% | viability [4] 104% | viability [5] 99% | inhibition [6] 0.325% | RAM network inhibition [7] 2.3%

COc1ccc(NC2c3ccccc3C(=O)N2c2cccnc2)cc1Cl (configuration not stated)
inactive: growth inhibition [1] 4.54% | growth inhibition [2] 2.02% | viability increase [3] -2.35% | viability [4] 89.5% | viability [5] 80.4% | inhibition [6] 2.27% | RAM network inhibition [7] 0.67%

Cc1ccccc1NC(=O)CSc1[nH]c(=O)cc(C)c1C#N
inactive: growth inhibition [1] -1.3% | growth inhibition [2] 11.7% | viability increase [3] -0.42% | viability [4] 108% | viability [5] 101% | inhibition [6] 2.41% | RAM network inhibition [7] 1.7%

CCOC(=O)N1CCN(C(=O)c2cn(-c3ccc(C)c(C)c3)c(=O)c3ccccc23)CC1
inactive: growth inhibition [1] -10.6% | growth inhibition [2] -0.85% | viability increase [3] -2.69% | viability [4] 85.6% | viability [5] 94.4% | inhibition [6] 0.51% | RAM network inhibition [7] -0.53%

CCOC(=O)N1CCN(C(=O)c2ccccc2Oc2ccccc2)CC1
inactive: growth inhibition [1] -5.57% | growth inhibition [2] 0.11% | viability increase [3] -1.94% | viability [4] 91% | viability [5] 93.3% | inhibition [6] -0.56% | RAM network inhibition [7] 0.52%

CCCOc1cccc(C(=O)Nc2cccc(NC(=O)c3ccco3)c2)c1
inactive: growth inhibition [1] -11.2% | growth inhibition [2] -14.9% | viability increase [3] -3.58% | viability [4] 85.3% | viability [5] 91.6% | inhibition [6] 1.04% | RAM network inhibition [7] 8.68%

O=C1C2CCCN2C(c2cccc(F)c2)N1c1cccc(Cl)c1 (configuration not stated)
inactive: growth inhibition [1] -10.5% | growth inhibition [2] 1.77% | viability increase [3] -0.22% | viability [4] 108% | viability [5] 99% | inhibition [6] 0.56% | RAM network inhibition [7] -0.05%

O=C(CSc1nc2sc3c(c2c(=O)n1-c1ccccc1)CCCC3)NCc1ccco1
inactive: growth inhibition [1] -7.07% | growth inhibition [2] -5.03% | viability increase [3] -7.21% | viability [4] 53.7% | viability [5] 53.8% | inhibition [6] 3.98% | RAM network inhibition [7] 6.12%

COc1c(Cl)cc(-c2noc(C)c2C(=O)NCc2ccc3c(c2)OCO3)cc1Cl
inactive: growth inhibition [1] -16.4% | growth inhibition [2] -10.4% | viability increase [3] -1.08% | viability [4] 89% | viability [5] 84% | inhibition [6] 1.19% | RAM network inhibition [7] 4.27%

CCCCS(=O)CC(COCc1ccccc1)OC(=O)CSc1nc(C)cc(C)n1 (configuration not stated)
inactive: growth inhibition [1] -8.16% | growth inhibition [2] -22% | viability increase [3] -1.32% | viability [4] 97.6% | viability [5] 94.7% | inhibition [6] 0.95% | RAM network inhibition [7] 3.07%

CCOc1ccccc1NC(=O)CSc1nnc(-c2ccco2)n1Cc1ccco1
inactive: growth inhibition [1] 3.23% | growth inhibition [2] 2.22% | viability increase [3] -2.48% | viability [4] 95.7% | viability [5] 88.2% | inhibition [6] -0.165% | RAM network inhibition [7] 3.85%

CCCc1nc(C)c(-c2ccc(OC)c(OC)c2)c(=O)[nH]1
inactive: growth inhibition [1] -17.9% | growth inhibition [2] -15.2% | viability increase [3] -0.18% | viability [4] 101% | viability [5] 95.3% | inhibition [6] 2.53% | RAM network inhibition [7] 0.84%

CC(NC(=O)C1CCCN(S(=O)(=O)c2cnc[nH]2)C1)c1ccccc1 (configuration not stated)
inactive: growth inhibition [1] 2.1% | growth inhibition [2] 2.4% | viability increase [3] -0.99% | viability [4] 98.3% | viability [5] 97.4% | inhibition [6] -0.19% | RAM network inhibition [7] -0.35%

CCOC(=O)c1ccc(N2C(=O)CC(N3CCN(Cc4ccccc4)CC3)C2=O)cc1 (configuration not stated)
inactive: growth inhibition [1] -18.6% | growth inhibition [2] -15.4% | viability increase [3] 0.7% | viability [4] 101% | viability [5] 103% | inhibition [6] 0.175% | RAM network inhibition [7] 2.65%

Cc1ccc(-n2nnc3c(=O)n(Cc4ccccc4C)cnc32)cc1
inactive: growth inhibition [1] -4.99% | growth inhibition [2] -6.7% | viability increase [3] -0.53% | viability [4] 102% | viability [5] 100% | inhibition [6] 2.44% | RAM network inhibition [7] 4.84%

CC(=O)Nc1ccc(NC(=O)C2CC(=O)N(c3cccc(C)c3C)C2)cc1 (configuration not stated)
inactive: growth inhibition [1] -21.2% | growth inhibition [2] -8.03% | viability increase [3] -1.32% | viability [4] 93.8% | viability [5] 91.2% | inhibition [6] 0.435% | RAM network inhibition [7] 2.95%

Cn1nc(-c2ccc(Cl)cc2)c2cc(C(=O)NC3CC3)sc21
inactive: growth inhibition [1] -7.08% | growth inhibition [2] -1.2% | viability increase [3] -6.68% | viability [4] 83.6% | viability [5] 84.2% | inhibition [6] 3.62% | RAM network inhibition [7] 3.94%

CCn1ccnc1C(O)c1cccc(OC)c1OC (configuration not stated)
inactive: growth inhibition [1] -8.24% | growth inhibition [2] -3.01% | viability increase [3] -0.74% | viability [4] 108% | viability [5] 96.3% | inhibition [6] 2.75% | RAM network inhibition [7] 3.57%

CCOc1ccc(NC(=O)CSc2nnc(Cc3cccn3C)n2-c2ccc(F)cc2)cc1
inactive: growth inhibition [1] 11.1% | growth inhibition [2] 19.2% | viability increase [3] -4.64% | viability [4] 95.7% | viability [5] 91% | inhibition [6] 1.56% | RAM network inhibition [7] 6.97%

Cc1cccc(OCc2nc(C#N)c(N3CC(C)CC(C)C3)o2)c1 (configuration not stated)
inactive: growth inhibition [1] 0.505% | growth inhibition [2] -2.89% | viability increase [3] 3.8% | viability [4] 63.5% | viability [5] 65.3% | inhibition [6] 1.85% | RAM network inhibition [7] 5.88%

COc1ccc(-c2nc(CS(=O)CC(=O)NCCC3=CCCCC3)c(C)o2)cc1 (configuration not stated)
inactive: growth inhibition [1] 0.225% | growth inhibition [2] 9.63% | viability increase [3] -4.36% | viability [4] 77.1% | viability [5] 79.6% | inhibition [6] 0.475% | RAM network inhibition [7] 3.02%

C=CCNc1nc2c(c(=O)n(C)c(=O)n2C)n1Cc1ccc(F)cc1
inactive: growth inhibition [1] -0.85% | growth inhibition [2] -2.67% | viability increase [3] -2.03% | viability [4] 63.3% | viability [5] 66.9% | inhibition [6] 0.835% | RAM network inhibition [7] 2.3%

O=C(c1ccc(=O)[nH]c1)N(Cc1ccco1)C1(C(=O)NC2CCCCC2)CCCCC1
inactive: growth inhibition [1] -20% | growth inhibition [2] -18.9% | viability increase [3] -3.3% | viability [4] 97.2% | viability [5] 92.5% | inhibition [6] 0.61% | RAM network inhibition [7] 1.87%

CCn1cc(C(=O)OCC(=O)Nc2c(C)n(C)n(-c3ccccc3)c2=O)c(=O)c2ccc(C)nc21
inactive: growth inhibition [1] -11.8% | growth inhibition [2] -0.91% | viability increase [3] -0.65% | viability [4] 97.6% | viability [5] 95% | inhibition [6] 0.195% | RAM network inhibition [7] 0.21%

Cc1cc2ncn(C(=O)c3c(-c4c(Cl)cccc4Cl)noc3C)c2cc1C
inactive: growth inhibition [1] 0.3% | growth inhibition [2] 5.04% | viability increase [3] -3.42% | viability [4] 95.5% | viability [5] 94.5% | inhibition [6] 1.99% | RAM network inhibition [7] 8.25%

Cc1cc(N2CCOCC2)nc(SCC(=O)c2ccccc2)n1
inactive: growth inhibition [1] -16.5% | growth inhibition [2] -4.63% | viability increase [3] -1.98% | viability [4] 99% | viability [5] 91.7% | inhibition [6] 2.53% | RAM network inhibition [7] 2.06%

Cc1oc(-c2ccc(Cl)cc2)nc1CN1CCCC(C(=O)NCCCN2CCCC2=O)C1 (configuration not stated)
inactive: growth inhibition [1] -14.7% | growth inhibition [2] -21.4% | viability increase [3] -0.61% | viability [4] 63.8% | viability [5] 78.7% | inhibition [6] 1.73% | RAM network inhibition [7] 0.96%

c1ccc2cc3[nH]c(CN4CCCCC4)nc3cc2c1
inactive: growth inhibition [1] -19.8% | growth inhibition [2] -13.4% | viability increase [3] -2.94% | viability [4] 95.9% | viability [5] 87.6% | inhibition [6] 1.58% | RAM network inhibition [7] 5.29%

Cc1cccc(-n2ncc3c(N(C)C4CCCCC4)ncnc32)c1
inactive: growth inhibition [1] 4.55% | growth inhibition [2] 23% | viability increase [3] 2.07% | viability [4] 84.7% | viability [5] 85.8% | inhibition [6] -1.19% | RAM network inhibition [7] 3.02%

CC1(C)C(=O)OC(c2cc(Br)ccc2O)C(C)(C)C1=O (configuration not stated)
inactive: growth inhibition [1] -8.82% | growth inhibition [2] -1.84% | viability increase [3] -2.35% | viability [4] 90.2% | viability [5] 82.1% | inhibition [6] -0.355% | RAM network inhibition [7] 4.3%

CC(=O)NCCn1c(C)cc2ccccc21
inactive: growth inhibition [1] 2.67% | growth inhibition [2] -0.185% | viability increase [3] -0.52% | viability [4] 95.3% | viability [5] 105% | inhibition [6] 0.97% | RAM network inhibition [7] 0.86%
